Screens as filed in PubChem BioAssay.
This is one part of a sample in which hits are shown more often than they occur.
CHOP inhibitor: inhibitors of CHOP promoter induction, primary screen, cell-based, unfolded protein response, luciferase reporter. CHO-K1 CHOP-promoter luciferase, tunicamycin-induced, 15-18 h. inhibition, % at 10 µM. 3.8% of 220,000 active. AID 2732, 2010;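 active = compounds that reduced the stress-induced luciferase reporter signal by more than about 70% of percent inhibition, limit read from the data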;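 note: 0% = tunicamycin plus vehicle and 100% = wells without tunicamycin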
p-CIP stab down: p/CIP-EGFP fusion destabilizers, primary screen, fluorescence, F442A cells; Q05BA5; decrease of EGFP signal, % at 10 µM; 0.01% of 290,000 active; 16 h; AID 1984, 2009;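 active = EGFP signal decrease of at least 30% at 10 µM or well 3 SD below plate mean, unless failing retest; inactive = the rest, including hits failing retest or dose response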
Beta2AR agonist: beta2AR agonists driving receptor internalization, primary screen, cell-based, FAP fluorogen, flow cytometry; Beta-2 adrenergic receptor (Homo sapiens), P07550; response, % (test concentration not listed); AID 504454, 2011; Am2.2-beta2AR cells; 0.43% of 340,000 active;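 active = response above a set limit, near 3 SD of response in nonfluorescent compounds, cut at about 42% in these data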
Target sequence (P07550 whole entry, looked up): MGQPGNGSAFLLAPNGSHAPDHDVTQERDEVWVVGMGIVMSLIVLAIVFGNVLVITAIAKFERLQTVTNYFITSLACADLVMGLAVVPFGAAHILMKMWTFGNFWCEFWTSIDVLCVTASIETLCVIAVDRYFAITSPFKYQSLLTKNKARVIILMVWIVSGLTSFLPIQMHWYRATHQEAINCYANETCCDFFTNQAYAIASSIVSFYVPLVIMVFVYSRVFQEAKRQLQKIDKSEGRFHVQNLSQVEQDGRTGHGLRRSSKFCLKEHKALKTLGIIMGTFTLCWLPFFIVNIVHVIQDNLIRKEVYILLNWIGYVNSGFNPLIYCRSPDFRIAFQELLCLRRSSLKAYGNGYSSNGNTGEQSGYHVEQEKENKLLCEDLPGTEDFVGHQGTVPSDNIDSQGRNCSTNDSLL
Dynein cargo inh: inhibitors of GR-EGFP nuclear translocation, primary screen, dynein cargo transport inhibitor project, imaging, high-content, 3617.4 mouse cells | z-score, hits read low | test concentration mostly 20 µM; stimulated with dexamethasone, 1 µM; active compounds read low | 0.47% of 220,000 active;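 active = plate z-score of nuclear minus cytoplasmic receptor signal below a set negative limit, without overly bright fluorescence or cell loss, cut at about -3.5 in these data, passing the limit was not always enough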;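 note: z-score of nuclear minus cytoplasmic ring GR-EGFP intensity difference per well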
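Medium: Induction medium lacking tetracycline, stripped serum | Probe or stimulus: 1.0 µM final dexamethasone stimulus | Schedule: 48 h induction, then 1 h compound, then 30 min agonist, 37 °C | Signal: Automated 10x imaging of fixed Hoechst-stained cells | Evaluation: Per-cell GR-EGFP intensity, nucleus versus surrounding cytoplasmic ring, well-averaged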
UPR XBP1 act: activators of adaptive XBP1 UPR arm, primary screen, cell-based, CHO-XBP1 luciferase reporter, luminescence, uHTS; IRE1-XBP1 UPR activation; percent of tunicamycin response, DMSO as zero; activation, % at 20 µM; 0.33% of 330,000 active; AID 463104, 2010;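 active = versus positive control, 20 µM dose yields 30% or more activation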;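 note: 100% = tunicamycin at 10 µg/mL and 0% = DMSO only wells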
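Test system: CHO-XBP1 luciferase reporter cells | Buffer or medium: Serum-containing F12 medium, 10% FBS | Schedule: 6 h compound exposure at 37 °C, 5% CO2 | Detection: Steady-Glo luciferase glow luminescence, 10 min after reagent addition | Read-out basis: Activation, % of tunicamycin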
UPR CHOP act: activators of apoptotic CHOP UPR arm, primary screen, cell-based, CHO-CHOP luciferase reporter, luminescence, uHTS; UPR activation; percent of tunicamycin response over DMSO baseline; 0.34% of 330,000 active; activation, % at 10 µM;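 active = at 10 µM dose, activation of 40% or more, normalized to positive control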;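 note: 100% = tunicamycin at 10 µg/mL and 0% = DMSO alone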
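Assay system: CHO-CHOP cells, stable luciferase reporter of PERK-eIF2a-CHOP signalling / Buffer or medium: F12 plus 10% serum / Compound dosing: one dose, 10 µM in 0.5% DMSO / Times: 6 h compound treatment, 37 °C / Technique: luciferase luminescence / Read-out: % reporter activation, DMSO baseline versus tunicamycin full activation / Benchmarks: tunicamycin and DMSO controls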
* marks the source's active call; other numbers are inactive results; x = no result given.

SMILES	CHOP inhibitor	p-CIP stab down	Beta2AR agonist	Dynein cargo inh	UPR XBP1 act	UPR CHOP act
CCCC(=O)OCCNc1cc(Sc2nccn2C)c2nonc2c1[N+](=O)[O-]	108.4*	-18.0	24.8	-3.49	x	x
c1ccc(-c2csc3ncnc(N4CCc5ccccc5C4)c23)cc1	85.8*	-14.1	0.0	-0.764	x	x
C[C@@H]1CC=C[C@H]2[C@H]1C(=O)N(Cc1ccccc1)[C@H]2c1ccc2ccccc2c1	28.4	-11.4	6.5	-0.164	-3.7	2.5
COc1ccc2nc(-c3ccccc3)[nH]c(=O)c2c1	x	x	-1.0	x	x	x
Cc1ccc(C(=O)N/N=C2\SCC(=O)N2c2cc(C)ccc2C)cc1	75.3*	-6.2	-5.3	1.44	1.0	-1.8
Brc1ccc(-c2cn3nc4c(nc3n2)CCCC4)cc1	96.0*	-10.0	-12.2	2.48	-5.3	-4.1
CCCCC1=CC2=C(c3ccco3)C(=O)C(C)(OC(=O)c3ccc(OC)cc3)C(=O)C2=CN1Cc1ccc(OC)cc1 (stereo unspecified)	-2.0	-13.4	x	-1.01	0.3	4.6
Cc1cccc(CN2C(=O)/C(=C\c3ccc(C(=O)NCCN4CCOCC4)cc3)Sc3ccccc32)c1	x	0.7	45.9*	x	1.3	7.6
O=Nc1c(O)n(Cc2ccc(Cl)cc2Cl)c2ccccc12	87.1*	-5.3	-5.8	0.444	-2.4	0.6
N#CC1=C(N)OC2=C(CCc3ccccc32)C1c1ccccc1Cl (stereo unspecified)	87.5*	-8.1	35.4	0.125	8.0	4.5
CC(C(=O)Nc1ccccn1)c1ccccc1 (stereo unspecified)	x	-2.9	-79.5	x	-3.1	-0.1
COc1cc2c(cc1NC(=O)c1cc(-c3ccncc3)nc3ccccc13)oc1ccccc12	84.7*	-5.3	27.7	-0.726	0.4	-1.2
CSc1nnc(-c2ccc(NC(N)=S)cc2)o1	7.2	-11.9	1.8	-0.0465	-3.0	0.6
CCN1CCN(CCNC(=O)c2ccc(/C=C3/Sc4ccccc4N(Cc4cccc(Cl)c4)C3=O)cc2)CC1	33.1	-6.2	38.2	2.39	15.4	2.3
C=CCOc1nc(-c2ccncc2)nc2ccccc12	71.1*	-1.6	4.5	1.54	1.8	-1.2
O=C(Nc1cc(S(=O)(=O)N2CCOCC2)ccc1N1CCCC1)c1cccnc1Cl	9.2	-13.8	4.2	-0.0833	-1.5	1.2
COc1cc(SC)ccc1C(=O)NCCc1ccccc1	2.7	-4.7	-2.1	-0.164	-0.1	4.2
Cc1ccc(S(=O)(=O)N(CCCO)CC(O)CON=C2c3ccccc3-c3ccccc32)cc1 (stereo unspecified)	41.3	-14.7	11.2	-0.964	-0.8	8.4
O=C(N/N=C/c1ccc(OC(F)F)cc1OC(F)F)c1ccc(Br)cc1	34.2	-5.0	0.3	1.34	1.0	-2.0
O=C(Nc1ccnn1C1CCN(C/C=C/c2ccccc2)CC1)c1cccc(F)c1	x	4.4	0.4	x	-2.3	1.0
CCN(CC(=O)Nc1c(F)cccc1F)C(=O)C1CCN(S(=O)(=O)c2ccc(F)cc2)CC1	x	x	2.3	x	-4.4	1.9
c1cn2c(NC3CCCCC3)c(-c3ccc(SC4CCCCC4)cc3)nc2cn1	x	x	-0.3	x	4.4	2.5
S=c1[nH]nc(-c2ccncc2)n1/N=C/c1cn(-c2ccccc2)nc1-c1ccc(Cl)cc1	91.1*	-20.7	8.3	0.00717	7.5	2.3
O=C(CN1C(=O)CSc2ccc(S(=O)(=O)N3CCCCC3)cc21)NCc1ccccc1	x	4.2	-6.6	x	0.1	-0.3
CCN(CC)S(=O)(=O)c1ccc(N2CCOCC2)c(NC(=O)c2nn(C)c(=O)c3ccccc23)c1	x	x	1.5	x	x	x
SMILES	CHOP inhibitor	p-CIP stab down	Beta2AR agonist	Dynein cargo inh	UPR XBP1 act	UPR CHOP act
CSc1nnc(-c2cccc(NC(=S)NN)c2)o1	16.8	3.0	73.7*	-0.695	-1.7	-1.2
O=[N+]([O-])c1ccccc1-c1cc(-c2cc(Cl)ccc2O)n[nH]1	76.5*	11.6	1.9	0.185	x	x
CCCCCSc1nc2c(cnn2-c2ccccc2)c(=O)[nH]1	71.2*	1.3	11.4	-0.731	-0.1	-0.3
O=S(=O)(c1ccc(Cl)cc1)N1CCN(Cc2c[nH]c3ccccc23)CC1	71.0*	-1.5	-5.5	-0.4	0.8	-1.1
NC(=O)CC(NC(=O)Cc1cccc2ccccc12)c1ccc(N2CCCCCCC2)c([N+](=O)[O-])c1 (stereo unspecified)	x	-6.2	-1.8	x	-2.1	0.4
COc1ccc(OC)c(NC(=O)NCc2cccnc2)c1	x	-8.2	-9.4	x	-7.1	-0.1
C=CCn1c(-c2csc3c2CCC(C)C3)n[nH]c1=S (stereo unspecified)	80.1*	-5.2	-19.4	-0.0493	5.0	1.4
COc1ccc(C(=O)COC(=O)CN2C(=O)c3ccccc3C2=O)c(OC)c1	x	4.9	-2.0	x	-0.5	-0.2
CC(=O)N1CCN(c2nc(CC(C)C)c3c(c2C#N)CCC3)CC1	20.1	-11.6	1.2	-0.273	0.9	-1.4
Cc1cc(N)c2cc(NC(=O)/C=C/c3ccccc3Cl)ccc2n1	-76.2	-4.4	73.2*	-6.6	6.3	12.6
Cc1cc(C)n2nc(-c3sccc3-n3c(C)ccc3C)cc2n1	76.3*	-0.2	-6.5	-0.529	2.2	-0.2
O=C(Cn1nnc(-c2ccccc2Cl)n1)N/N=C/c1ccc2c(c1)OCO2	76.2*	-14.5	4.5	0.323	-1.2	-1.4
CC(NC(=O)c1ccccc1)C(=O)NNC(=O)c1ccccc1Cl (stereo unspecified)	x	x	-3.3	x	-1.3	-2.1
COc1cccc(N(C(=O)c2cnccn2)C(C(=O)NC2CCCCC2)c2ccc(Cl)cc2)c1 (stereo unspecified)	16.5	0.0	7.7	-0.627	-3.4	0.4
O=C(OCC(=O)N1CCc2ccccc21)c1ccncc1	x	x	7.7	x	0.2	-1.3
Cc1ccc(C)c(NC(=O)Cn2cnc3c(oc4ccccc43)c2=O)c1	72.0*	9.8	3.6	-0.337	-2.4	0.1
COc1cccc(NC(=O)COC(=O)CNC(=O)C2CCCCC2)c1	x	x	14.5	x	-1.5	-1.3
CCOC(=O)CCSc1nc(-c2ccc3c(c2)OCO3)cc(C(F)(F)F)c1C#N	-50.6	-21.3	14.6	-1.31	1.7	0.4
Cc1ccc(Cn2c(O)c(N=O)c3ccccc32)cc1	16.0	-7.4	2.2	-0.73	3.6	-1.2
